The results in this text go back to ChEMBL document CHEMBL3822382 (Eur J Med Chem, 2016).

The subject of series [1] is HT-29. The series is described as follows: Cell cycle arrest in combretastatin A-4 resistant human HT-29 cells assessed as accumulation at G1 phase at 50 nM after 24 hrs by propidium iodide staining-based flow cytometry (reference value: 68.1 +/- 0.3%). It is filed as functional. For orientation: A flow cytometer gives signals particle by particle.
In series [2] the test system is HT-29. Nature of the series: Cell cycle arrest in combretastatin A-4 resistant human HT-29 cells assessed as accumulation at S phase at 100 nM after 24 hrs by propidium iodide staining-based flow cytometry (reference value: 13.7 +/- 0.3%). Format: functional. The gist of the method: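 HT-29 cells (200,000/well) were treated 24 h with 100 nM indole, 5 μM CA-4 or DMSO. Cells were trypsinized, fixed in 4% formaldehyde (20 min, RT) and permeabilized in 90% ice-cold methanol (30 min). They were immunostained with anti-phospho-histone H3 (Ser10) (5 μg/mL, 37 °C, 1 h) plus an AlexaFluor-488 secondary, then stained with PI/RNase (30 min, 37 °C). Flow cytometry of 10,000 single cells assigned G1/S/G2/M.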

Series [3] deals with HT-29. The series is described as follows: Cell cycle arrest in combretastatin A-4 resistant human HT-29 cells assessed as accumulation at G2 phase at 50 nM after 24 hrs by propidium iodide staining-based flow cytometry (reference value: 15.6 +/- 0.1%). Format: functional.
A short description of series [4]: Cell cycle arrest in human 518A2 cells assessed as accumulation at G1 phase at 100 nM after 24 hrs by propidium iodide staining-based flow cytometry (reference value: 49.5%). It is filed as functional.
Series [5] in a line: Cell cycle arrest in human 518A2 cells assessed as accumulation at S phase at 100 nM after 24 hrs by propidium iodide staining-based flow cytometry (reference value: 20.4%). Format: functional.
A short description of series [6]: Cell cycle arrest in human 518A2 cells assessed as accumulation at G2/M phase at 100 nM after 24 hrs by propidium iodide staining-based flow cytometry (reference value: 26.3%). Format: functional.
A short description of series [7]: Cell cycle arrest in human 518A2 cells assessed as apoptotic index ratio at 100 nM after 24 hrs by propidium iodide staining-based flow cytometry relative to control. It is filed as functional.
Series [8] can be described thus: Cell cycle arrest in human 518A2 cells assessed as G2/M index ratio at 100 nM after 24 hrs by propidium iodide staining-based flow cytometry relative to control. It is filed as functional.
The test system of series [9] is 518A2. The series is described as follows: Induction of microtubule disruption in human 518A2 cells at 100 nM incubated for 24 hrs by DAPI staining based immunofluorescence microscopic analysis. It is filed as cell-based. The method in brief: (§1)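 518A2 cells (25,000/well) on coverslips treated 24 h with 100 nM. Cells fixed in 4% formaldehyde, permeabilized and blocked (Triton X-100/BSA). Stained with mouse anti-alpha-tubulin (37 °C, 1 h) and AlexaFluor-488 secondary; nuclei counterstained with DAPI (1 µg/mL). Imaged by fluorescence microscopy at 400×.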

For series [10], the system named is HT-29. The series is described as follows: Antivascular activity against in combretastatin A-4 resistant human HT-29 cells xenografted in fertilized white leghorn chicken egg chorioallantoic membrane assessed as blood vessel destruction at 5 nmol after 24 hrs by hematoxylin and eosin staining based stereomicroscopic analysis. It is filed as functional, cell-based. The method in brief: (§2)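 Pellets of 1 × 10⁶ HT-29 cells in 10 μL of 1:1 matrigel/serum-free RPMI (gelled 30 min, 37 °C) were placed on the CAM of fertilized eggs and left 48 h. Then 100 μL of a 50 μM PBS dilution (5 nmol) was pipetted outside a silicon ring around the pellet; DMSO served as control. After 24 h, stereomicroscopy was done, and micro-xenografts were explanted, formalin-fixed, paraffin-embedded and HE-stained.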

The subject of series [11] is HT-29. The series is described as follows: Antivascular activity against in combretastatin A-4 resistant human HT-29 cells xenografted in fertilized white leghorn chicken egg chorioallantoic membrane assessed as blood vessel hemorrhage at 5 nmol after 24 hrs by hematoxylin and eosin staining based stereomicroscopic analysis. Format: functional, cell-based. The gist of the method: as §2
(In xenograft studies the graft and the host belong to different species.)

In series [12] the test system is HT-29. Nature of the series: Antivascular activity against in combretastatin A-4 resistant human HT-29 cells xenografted in fertilized white leghorn chicken egg chorioallantoic membrane assessed as retraction of tumor cells at 5 nmol after 24 hrs by hematoxylin and eosin staining based stereomicroscopic analysis. Format: functional, cell-based. The gist of the method: as §2

The test system of series [13] is HT-29. Nature of the series: Induction of cytoskeletal damage in combretastatin A-4 resistant human HT-29 cells xenografted in fertilized white leghorn chicken egg chorioallantoic membrane at 5 nmol after 24 hrs by hematoxylin and eosin staining based stereomicroscopic analysis. Format: functional, cell-based. The gist of the method: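 Pellets of 1×10^6 HT-29 cells in matrigel/serum-free RPMI placed on the CAM of fertilized eggs for 48 h. Then 5 nmol (100 µL of 50 µM in PBS) applied outside a silicon ring around the pellet; DMSO as control. Imaged by stereomicroscopy after 24 h. Micro-xenografts then explanted, formalin-fixed, paraffin-embedded and HE-stained.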

Series [14] relates to 1411HP. Nature of the series: Vascular disrupting activity against multidrug resistant human 1411HP cells xenografted in athymic nude mouse assessed as hemorrhage at 100 mg/kg, ip after 24 hrs by hematoxylin and eosin staining based microscopic analysis. It is filed as functional, organism-based. The method in brief:
(§3)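 Athymic nude mice carried subcutaneous flank xenografts from 8 million cells. A single intraperitoneal dose of 100 mg/kg was given. After 24 h tumors were explanted, fixed in 5% formalin, paraffin-embedded and HE-stained for microscopic examination of vessels, hemorrhage and necrosis.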

Series [15] relates to 1411HP. Nature of the series: Vascular disrupting activity against multidrug resistant human 1411HP cells xenografted in athymic nude mouse assessed as tumor necrosis at 100 mg/kg, ip after 24 hrs by hematoxylin and eosin staining based microscopic analysis. It is filed as functional, organism-based. The gist of the method: as §3
Series [16] relates to A2780cisR. The series is described as follows: Vascular disrupting activity against human A2780cis cells xenografted in athymic nude mouse assessed as hemorrhage at 100 mg/kg, ip after 24 hrs by hematoxylin and eosin staining based microscopic analysis. Format: functional, organism-based. The gist of the method:
as §3

Series [17] deals with A2780cisR. The series is described as follows: Vascular disrupting activity against human A2780cis cells xenografted in athymic nude mouse assessed as disruption of blood vessel at 100 mg/kg, ip after 24 hrs by hematoxylin and eosin staining based microscopic analysis. It is filed as functional, organism-based. The gist of the method:
as §3

The test system of series [18] is A2780cisR. The series is described as follows: Antitumor activity against human A2780cis cells xenografted in athymic nude mouse assessed as reduction in tumor growth at 40 mg/kg, ip administered on day 3, 7, 10 and 14. It is filed as functional, organism-based.
For series [19], the system named is 518A2. Nature of the series: Effect on microtubule structure in human 518A2 cells at 100 nM incubated for 24 hrs by DAPI staining based immunofluorescence microscopic analysis. Format: cell-based. The method in brief:
as §1

In series [20] the test system is Chorioallantoic membrane. The series is described as follows: Antivascular activity in fertilized white leghorn chicken egg chorioallantoic membrane assessed as disruption of preformed blood vessel at 5 nmol after 12 hrs by stereomicroscopic analysis. Format: functional, tissue-based. The settings on record: Gallus gallus. The method in brief:
(§4)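 Fertilized white leghorn SPF eggs were incubated to day 5 at 37 °C and 50–60% humidity. A shell window was cut, 6 mm silicon rings were placed on developing CAM vessels, and eggs were incubated another 24 h. Compound (500 μM in PBS; 10 μL = 5 nmol, 20 μL = 10 nmol) or DMSO was pipetted inside the ring. Vessel changes were imaged by stereomicroscope at 0, 12 and 24 h.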

In series [21] the test system is Chorioallantoic membrane. Nature of the series: Antivascular activity in fertilized white leghorn chicken egg chorioallantoic membrane assessed as blood vessel hemorrhage at 5 nmol after 12 hrs by stereomicroscopic analysis. Format: functional, tissue-based. The conditions noted are these: Gallus gallus. The method in brief: as §4
Series [22] can be described thus: Cytotoxicity against fertilized white leghorn chicken embryos in CAM model assessed as lethality at 2.5 nmol after 24 hrs relative to control. The settings on record: in vivo. It is filed as organism-based, Gallus gallus.

Each structure is given as a SMILES string. The source made the active and inactive calls. The rule behind the calls is not given here.

In the case of `COc1cc(-c2ncn(C)c2-c2ccc3c(c2)c(Cl)cn3C)cc(Br)c1OC.Cl`, the Activity with HT-29 [1] came to 43.5%; with HT-29 [2] it was 8%; in the series with HT-29 [3], 15.2%; in [4] it was 41%; in [5], 17.8%; in series [6], 33.9%. Besides, the figures for the Ratio in [7] and in [8] were 4.4 and 1.5, respectively. Also, the result in the series with 518A2 [9], in the series with HT-29 [10], in the series on HT-29 [11], in the series with HT-29 [12], in the series with HT-29 [13] and with 1411HP [14] was Active. For the same molecule, the outcome with 1411HP [15], in the series with A2780cisR [16], with A2780cisR [17] and with A2780cisR [18] was Active.
As usually defined, the mortality is the percentage killed. `COc1cc(-c2ncn(C)c2-c2ccc3c(c2)c(Cl)cn3C)cc(OC)c1OC`: in the series with 518A2 [19], the result was inactive. In addition, the outcome in the series with Chorioallantoic membrane [20] and in the series with Chorioallantoic membrane [21] was Active. The mortality at 24 h in [22] was 67%.
